Read-outs that look alike come from different tables or passages of the source.
What was measured:
[1] = type: in vivo, Sprague-Dawley (SD) rats; conditions: for AUC(0-t): AUC0–t; for AUC(0-t) / Cmax / MRT last / MRT inf / Tmax / half-life / CLz / Vz: n = 6; for MRT last: MRT0–t; for MRT inf: MRT0–∞; for half-life: t1/2, rats
[2] = ref Lathia et al., 2006; cited from earlier work
Ugt2b7 = experiment: qRT-PCR mRNA expression in rat liver and intestine after 7 days of dosing; type: in vivo; conditions: after administration for seven consecutive days
In short: (§1)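 Rats (n = 6/group) gavaged daily for 7 days with test compound: 2.5 or 1 mg/kg in 0.5% CMC-Na, or 100 mg/kg in 0.5% CMC-Na with 5% DMSO. Liver and intestine harvested under chloral hydrate and stored at −80 °C. TRNzol RNA extraction; 1 μg RNA reverse-transcribed. qPCR: 95 °C 15 min, then 40 cycles of 95 °C 10 s/60 °C 32 s. […] reference; 2^−ΔΔCT.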

[3] = tested on: patients with advanced HCC; conditions: ref Llovet et al., 2008, cited from earlier work
Oatp1b2 = experiment: qRT-PCR mRNA expression in rat liver after 7 days of dosing; type: in vivo; conditions: after multiple doses
In short: as §1

P-gp = experiment: qRT-PCR mRNA expression in rat liver and intestine after 7 days of dosing; type: in vivo; conditions: after multiple doses
In short: as §1

[4] = Stability of analytes in rat plasma; type: physicochemical; conditions: n = 6
in vivo = type: in vivo, Sprague-Dawley (SD) rats; conditions: for AUC(0-t): AUC0–t; for AUC(0-inf): AUC0–∞; for MRT last: MRT0–t; for MRT inf: MRT0–∞; for half-life: t1/2, rats
Ugt1a7 = experiment: qRT-PCR mRNA expression in rat liver and intestine after 7 days of dosing; type: in vivo; conditions: either the liver or the intestine of rats, after multiple doses
In short: as §1

[5] = ref Chen et al., 2021, Zhang et al.; cited from earlier work
[6] = Sprague-Dawley, rat, plasma, po, 100 mg/kg, rats, sorafenib 100 mg/kg after empagliflozin […] for 7 consecutive days
[7] = Sprague-Dawley, rat, plasma, po, 100 mg/kg, rats, sorafenib 100 mg/kg after henagliflozin 1 mg/kg for 7 consecutive days
[8] = Sprague-Dawley, rat, plasma, po, 100 mg/kg, rats, sorafenib 100 mg/kg by gavage, alone
[9] = rats, after empagliflozin, versus sorafenib alone group
[10] = rats, coadministered with henagliflozin, versus sorafenib alone
[11] = rats, sorafenib 100 mg/kg after empagliflozin […] for 7 consecutive days
[12] = rats, sorafenib 100 mg/kg after henagliflozin 1 mg/kg for 7 consecutive days
[13] = rats, sorafenib 100 mg/kg by gavage, alone
[14] = Autosampler (15 °C) for 6 h, nominal 10 ng/mL
[15] = Autosampler (15 °C) for 6 h, nominal 800 ng/mL
[16] = Autosampler (15 °C) for 6 h, nominal 1,500 ng/mL
[17] = Room temperature for 4 h, nominal 10 ng/mL
[18] = Room temperature for 4 h, nominal 800 ng/mL
[19] = Room temperature for 4 h, nominal 1,500 ng/mL
[20] = Three freeze–thaw cycles (−80 °C to 25 °C), nominal 10 ng/mL
[21] = Three freeze–thaw cycles (−80 °C to 25 °C), nominal 800 ng/mL
[22] = Three freeze–thaw cycles (−80 °C to 25 °C), nominal 1,500 ng/mL
[23] = −80 °C for 30 days, nominal 10 ng/mL
[24] = −80 °C for 30 days, nominal 800 ng/mL
[25] = −80 °C for 30 days, nominal 1,500 ng/mL
[26] = Sprague-Dawley, rat, in vivo, po, 1 mg/kg, rats, henagliflozin 1 mg/kg after sorafenib 100 mg/kg for 7 consecutive days, n = 6
[27] = Sprague-Dawley, rat, in vivo, po, 1 mg/kg, rats, henagliflozin 1 mg/kg oral, alone, n = 6
[28] = rats, henagliflozin 1 mg/kg after sorafenib 100 mg/kg for 7 consecutive days, n = 6
[29] = rats, henagliflozin and sorafenib, versus control group

## CNC(=O)c1cc(Oc2ccc(NC(=O)Nc3ccc(Cl)c(C(F)(F)F)c3)cc2)ccn1 [Sorafenib]
[1]; Sprague-Dawley, rat, plasma, po, 100 mg/kg
  AUC(0-inf): 20600 ng·h/mL
[1]; [6]
  AUC(0-t): 37000 ng·h/mL
  Cmax: 1860 ng/mL
  MRT last: 28.7 ± 11.5 h
[1]; [7]
  AUC(0-t): 33500 ng·h/mL
  Cmax: 1230 ng/mL
  MRT last: 51 ± 11.1 h
  MRT inf: 66 ± 24.8 h
  Tmax: 5.67 ± 2.58 h
[1]; [8]
  AUC(0-t): 20000 ng·h/mL
  Cmax: 967 ± 176 ng/mL
  MRT last: 37.2 ± 11.4 h
  MRT inf: 40.5 ± 13.4 h
  Tmax: 4.33 ± 2.07 h
[1]; Sprague-Dawley, rat, plasma, po, 100 mg/kg, sorafenib 100 mg/kg after empagliflozin […] for 7 consecutive days
  half-life: 47.6 ± 32.2 h
[1]; Sprague-Dawley, rat, plasma, po, 100 mg/kg, sorafenib 100 mg/kg after henagliflozin 1 mg/kg for 7 consecutive days
  half-life: 28.6 ± 21.7 h
[1]; Sprague-Dawley, rat, plasma, po, 100 mg/kg, sorafenib 100 mg/kg by gavage, alone
  half-life: 18.7 ± 4.85 h
[1]; rats, after empagliflozin, versus control group
  decrease of CLz/F of sorafenib: 45%
[1]; [9]
  increase of AUC0–t of sorafenib: 84%
  increase of AUC0–∞ of sorafenib: 93%
  increase of Cmax of sorafenib: 92%
[1]; [10]
  increase of AUC0–t of sorafenib: 67%
  increase of AUC0–∞ of sorafenib: 80%
[1]; [11]
  CLz: 53.3 ± 33.5 mL/min/kg
  Vz: 201.55 ± 161.11 L/kg
[1]; [12]
  CLz: 46.8 ± 10.8 mL/min/kg
  Vz: 110.19 ± 73.12 L/kg
[1]; [13]
  CLz: 97 ± 43.2 mL/min/kg
  Vz: 93.83 ± 63.20 L/kg
[2]
  administered dose eliminated as oxidative metabolites: less than 5%
  administered dose removed from the body through glucuronidation: 15%
Ugt2b7; rat intestine
  downregulation of mRNA expression of Ugt2b7: 68.3%
Ugt2b7; rat liver
  effect on the expression of Ugt2b7: did not significantly affect
[3]; 95% confidence interval [0.55–0.87], P < 0.001
  HR (overall survival versus control group): 0.69
[3]; patients in the sorafenib group, phase 3 versus placebo
  median overall survival: 10.7 months

## CCOc1ccc(Cc2cc([C@@]34OC[C@@](CO)(O3)[C@@H](O)[C@H](O)[C@H]4O)ccc2Cl)cc1F [Henagliflozin]
Oatp1b2
  decrease of mRNA expression of Oatp1b2: 38.4%
P-gp; rat intestine
  decrease of mRNA expression of P-gp: 43.2%
P-gp; rat liver
  decrease of mRNA expression of P-gp: 27.1%
[4]; [14]
  Stability: Accuracy (RE%): −4.33%
  Stability: Mean ± SD measured concentration: 9.57 ± 0.87 ng/mL
[4]; [15]
  Stability: Accuracy (RE%): −1.90%
  Stability: Mean ± SD measured concentration: 784.83 ± 31.98 ng/mL
[4]; [16]
  Stability: Accuracy (RE%): −4.22%
  Stability: Mean ± SD measured concentration: 1,436.67 ± 29.44 ng/ml
[4]; [17]
  Stability: Accuracy (RE%): −0.28%
  Stability: Mean ± SD measured concentration: 9.97 ± 0.73 ng/mL
[4]; [18]
  Stability: Accuracy (RE%): −4.63%
  Stability: Mean ± SD measured concentration: 763.00 ± 31.79 ng/mL
[4]; [19]
  Stability: Accuracy (RE%): −2.00%
  Stability: Mean ± SD measured concentration: 1,470.00 ± 59.67 ng/ml
[4]; [20]
  Stability: Accuracy (RE%): −1.70%
  Stability: Mean ± SD measured concentration: 9.83 ± 0.95 ng/mL
[4]; [21]
  Stability: Accuracy (RE%): −3.65%
  Stability: Mean ± SD measured concentration: 770.83 ± 18.66 ng/mL
[4]; [22]
  Stability: Accuracy (RE%): 0.56%
  Stability: Mean ± SD measured concentration: 1,508.33 ± 72.78 ng/ml
[4]; [23]
  Stability: Accuracy (RE%): −1.12%
  Stability: Mean ± SD measured concentration: 9.89 ± 0.95 ng/mL
[4]; [24]
  Stability: Accuracy (RE%): −1.35%
  Stability: Mean ± SD measured concentration: 789.17 ± 38.83 ng/mL
[4]; [25]
  Stability: Accuracy (RE%): −2.11%
  Stability: Mean ± SD measured concentration: 1,468.33± 53.45 ng/ml
In vivo; [26]
  AUC(0-t): 3450 ng·h/mL
  AUC(0-inf): 3460 ng·h/mL
  MRT last: 9.36 ± 3.63 h
  MRT inf: 9.49 ± 3.57 h
  Tmax: 1.33 ± 1.36 h
In vivo; [27]
  AUC(0-t): 1920 ng·h/mL
  AUC(0-inf): 1950 ng·h/mL
  MRT last: 7.84 ± 1.68 h
  MRT inf: 8.49 ± 2.86 h
  Tmax: 3.25 ± 1.67 h
In vivo; Sprague-Dawley, rat, in vivo, po, 1 mg/kg, Cmax, rats, henagliflozin 1 mg/kg oral, alone, n = 6
  Cmax: 197 ± 36.9 ng/mL
In vivo; Sprague-Dawley, rat, in vivo, po, 1 mg/kg, henagliflozin 1 mg/kg after sorafenib 100 mg/kg for 7 consecutive days, n = 6
  half-life: 5.1 ± 1.31 h
In vivo; Sprague-Dawley, rat, in vivo, po, 1 mg/kg, henagliflozin 1 mg/kg oral, alone, n = 6
  half-life: 5.11 ± 3.62 h
In vivo; [28]
  CLz: 5 ± 0.83 mL/min/kg
  Vz: 2.25 ± 0.77 L/kg
In vivo; rats, henagliflozin 1 mg/kg oral, alone, n = 6
  CLz: 8.83 ± 1.7 mL/min/kg
In vivo; rats, henagliflozin and sorafenib versus control
  differences in Tmax, t1/2, Vz/F, MRT0–t and MRT0–∞ of henagliflozin: no significant differences
In vivo; [29]
  increase of AUC0–t of henagliflozin: 79.1%
  increase of AUC0–∞ of henagliflozin: 77.7%
Ugt1a7
  change in the expression of Ugt1a7: no significant change
[5]
  eliminated by the fecal route: 50%
  eliminated by the renal route: 30%

— PMC12248229 (PeerJ, 2025)
